# An excerpt weighted towards active compounds, which were near 2.3% of everything screened.
# TAAR1 antagonist: human TAAR1 antagonists, primary screen, Fluo-8 calcium fluorescence, CHO RD-HGA16 cells; 1.5% of 360,000 active; inhibition, % at 3 µM; antagonist; Trace amine-associated receptor 1 (Homo sapiens), Q96RJ0;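 active = inhibition above a per-plate cutoff, the mean inhibition of test compounds on that plate plus 3 SD, cut at about 49% in these data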;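 note: 0% = DMSO plus EC80 beta-PEA response and 100% = DMSO alone without agonist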
#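 Test system – hTAAR1-expressing CHO RD-HGA16 cells, Gα16-coupled · Also added – β-PEA at EC80 concentration, post-compound challenge · Compound – 3 µM, single point · Incubation – dye loading 75 min at 37 °C, then 30 min room temperature · Measured by – Fluo-8 intracellular calcium dye fluorescence, real-time kinetic reads · Benchmarks – vehicle and agonist controls · Replicates – singlicate, one well per test compound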
# TAAR1 ag: human TAAR1 agonists, primary screen, Fluo-8 calcium fluorescence, CHO RD-HGA16 cells; Trace amine-associated receptor 1 (Homo sapiens), Q96RJ0; vehicle wells 0%, saturating PEA agonist 100%; 0.99% of 360,000 active; activation, % at 3 µM;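 active = activation above the mean activation of all test compounds in the run plus 3 SD, cut at about 38% in these data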
#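 System: CHO-derived RD-HGA16 cells with stable Gα16 and human TAAR1. Times: 17-24 h plating, Fluo-8 75 min 37 °C, 30 min RT. Measured by: calcium-sensitive Fluo-8 signal, excitation 470-495, emission 515-575 nm. Read-out basis: % activation relative to PEA EC100 response. Control set: DMSO and PEA EC100. Repeats: no replicates (n 1).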
# OXTR potentiator: human OXTR potentiators, primary screen, fluorescence, CHO-OTR cells, Fluo-8 calcium; activation, % at 3 µM; Fluo-8 calcium fluorescence, potentiator mode; 0% = oxytocin EC15, 100% = EC100; AID 2445, 2010; 0.061% of 320,000 active;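 active = activation above that plate's cutoff, the mean activation of tested compounds plus 3 SD, cut at about 6.6% in these data, passing the limit was not always enough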;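 note: 100% uses oxytocin at 75 nM as the full agonist control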
#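 Replication – single well per compound, singlicate · Assay system – CHO cell line stably expressing human OTR · Timing – 6 min pre-incubation, 100 s read · Measure – normalized max/min fluorescence ratio, % activation · Doses – 3.0 µM, one dose · Detection – Fluo-8 calcium dye fluorescence · Probe or stimulus – oxytocin near EC15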
# OXTR agonist: human OXTR agonists, primary screen, fluorescence, CHO-OTR cells, Fluo-8 calcium; Oxytocin receptor (Homo sapiens), P30559; Fluo-8 calcium fluorescence; normalized: DMSO 0%, oxytocin 100%; activation, % at 3 µM; 0.32% of 320,000 active; AID 2435, 2010;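 active = activation above the mean of all tested compounds plus 3 SD, cutoff set per screening run, cut at about 20% in these data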;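 note: peak over basal fluorescence ratio from a 100 s FLIPR kinetic read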
# V1R ag counter: agonists of human V1a receptor, primary screen, counter-screen for OXTR agonist project, fluorescence, CHO-V1R cells; Fluo-8 calcium fluorescence, agonist mode; 0% DMSO, 100% 3 nM vasopressin; activation, % at 3 µM; 0.25% of 320,000 active; AID 2797, 2010;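 active = activation above the mean activation of all tested compounds plus 3 SD, per screening run, cut at about 20% in these data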;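 note: signal is peak over basal fluorescence ratio across a 100 second FLIPR read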
# Target sequence (P37288 whole entry, looked up): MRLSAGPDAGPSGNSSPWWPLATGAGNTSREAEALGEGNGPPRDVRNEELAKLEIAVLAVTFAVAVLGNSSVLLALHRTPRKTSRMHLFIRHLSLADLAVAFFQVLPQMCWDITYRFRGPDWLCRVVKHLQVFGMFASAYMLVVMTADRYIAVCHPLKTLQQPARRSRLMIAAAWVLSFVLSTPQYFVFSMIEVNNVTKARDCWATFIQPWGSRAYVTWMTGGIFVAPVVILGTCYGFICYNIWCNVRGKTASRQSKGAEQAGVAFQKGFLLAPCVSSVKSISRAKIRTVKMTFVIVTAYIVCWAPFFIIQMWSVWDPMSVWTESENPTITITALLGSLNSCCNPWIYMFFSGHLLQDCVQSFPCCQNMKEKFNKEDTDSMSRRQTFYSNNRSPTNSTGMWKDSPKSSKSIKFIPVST
# TAAR1 ag conf: human TAAR1 agonists, retest of hits, confirmation, Fluo-8 calcium fluorescence, CHO RD-HGA16 cells. shares compounds with TAAR1 ag. scaled: DMSO 0%, maximal phenethylamine 100%. activation, % at 3 µM. 82% of 2,400 active;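 active = activation above a cutoff set at the run's mean compound activation plus 3 SD, cut at about 39% in these data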
# Ga16 nonsel ag: nonselective calcium mobilization agonists, CHO-Ga16 cells, counter-screen for hTAAR1 agonist project, cell-based, fluorescence, CHO-Ga16 parental line. shares compounds with TAAR1 ag. Fluo-8 calcium fluorescence; normalized to maximal ATP response, DMSO zero. activation, % at 3 µM. 50% of 2,400 active. AID 651787, 2012;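 active = activation above the run cutoff, the mean activation over all tested wells plus 3 SD, cut at about 12% in these data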;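 note: 0% = DMSO wells and 100% = maximal ATP response on the peak over basal ratio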
# TAAR1 desens: TAAR1 desensitization by agonist hits, confirmation, counter-screen for TAAR1 agonist project, cell-based, fluorescence, tachyphylaxis; shares compounds with TAAR1 ag; CHO RD-HGA16 hTAAR1, Fluo-8 calcium, beta-PEA response inhibition; inhibition, % at 3 µM; 46% of 2,400 active; AID 651951, 2012;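 active = inhibition above the run cutoff, the mean inhibition of all test compounds plus 3 SD, cut at about 49% in these data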;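 note: beta-PEA stimulus applied at its EC80; loss of beta-PEA calcium signal after compound pretreatment read as receptor desensitization; 0% = DMSO with beta-PEA at EC80 and 100% = DMSO alone without agonist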
# Ga16 nonsel ant: inhibition of ATP-evoked calcium response in CHO-Ga16 cells, counter-screen for TAAR1 agonist project, cell-based, fluorescence; shares compounds with TAAR1 ag; CHO-Ga16 ATP-induced calcium, Fluo-8 fluorescence; inhibition, % at 3 µM; 39% of 2,400 active; AID 651952, 2012;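 active = inhibition above the plate's mean compound inhibition plus 3 SD, computed per plate, cut at about 22% in these data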;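 note: 0% = EC80 ATP with DMSO and 100% = DMSO wells without ATP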
# * = called active by the depositor; . = no result given.
SMILES,TAAR1 antagonist,TAAR1 ag,OXTR potentiator,OXTR agonist,V1R ag counter,TAAR1 ag conf,Ga16 nonsel ag,TAAR1 desens,Ga16 nonsel ant
COc1cc(C2c3cc4c(cc3OC(NNC(N)=O)C2C)OCO4)cc(OC)c1OC (stereo not given),-28.2,3.0,.,.,.,.,.,.,.
COc1ccc(/C=C2/SC(=S)N(NS(=O)(=O)c3ccc(C)cc3)C2=O)cc1,19.8,5.8,-8.1,0.4,3.2,.,.,.,.
O=C(Nc1cccnc1)Nc1cccc(F)c1,31.0,51.8*,-6.5,5.7,5.9,78.2*,10.6,54.0*,12.3
Cc1cccc(OCc2nc(C#N)c(NCc3ccc4c(c3)OCO4)o2)c1,36.7,12.0,-10.1,-1.5,0.0,.,.,.,.
Cc1ccc(OCC(=O)Nc2ccccc2-c2ccccc2NC(=O)COc2ccc(C)cc2)cc1,-23.4,3.8,-6.2,0.2,-0.2,.,.,.,.
Nc1nonc1-n1nnc(C(=O)N/N=C/c2cccs2)c1-c1ccc2c(c1)OCO2,66.1*,141.3*,-11.9,35.1*,51.6*,122.5*,81.4*,65.0*,27.7*
Oc1ccccc1-c1cc(C(F)(F)C(F)F)[nH]n1,21.7,13.2,-12.0,13.6,5.4,.,.,.,.
CCc1ccccc1NC(=O)N1CCc2ccccc2C1,55.0*,79.8*,.,.,.,95.9*,3.9,81.9*,2.0
Cc1ccc(C2OCC3(CO2)COC(c2ccc(C)cc2)OC3)cc1 (stereo not given),-18.0,-0.1,-2.3,1.0,0.2,.,.,.,.
N#Cc1ncn(-c2ccc(Oc3ccccc3)cc2)c1N,3.6,6.6,-6.9,1.8,0.5,.,.,.,.
Cn1nc(C(=O)OCc2ccccc2F)c2ccccc2c1=O,94.0*,431.5*,-14.4,3.1,5.7,9.2,11.0,25.0,27.8*
c1ccc2c(Cn3ccnc3)c[nH]c2c1,12.9,54.2*,3.2,2.7,0.1,71.0*,4.1,35.9,6.7
CC(C)N1C(=O)S/C(=C\c2ccc(-c3ccc(Cl)c(C(=O)O)c3)o2)C1=O,-15.1,-0.1,-13.9,-0.5,-1.7,.,.,.,.
COc1ccc(CN2CCNC(=O)C2CC(=O)NC2Cc3ccccc3C2)c(OC)c1 (stereo not given),-26.1,46.1*,-10.5,-1.0,-0.3,54.1*,6.8,-4.8,1.3
CC(NC(=O)Cn1cc2c(n1)CCCCC2)c1ccccc1 (stereo not given),2.8,-1.3,-6.5,-1.7,-1.5,.,.,.,.
O=C(Nc1sc2c(c1C(=O)NCCO)CCCC2)c1ccco1,4.7,-1.6,-2.6,-0.2,2.7,.,.,.,.
O=C(NNC(=S)NC(=O)c1cccc([N+](=O)[O-])c1)c1ccc(Br)cc1,13.6,99.3*,-9.1,8.5,1.5,107.2*,81.4*,77.1*,44.2*
FC(F)C(F)(F)c1cc(-c2ccc(Cl)cc2)n[nH]1,48.5,63.2*,-19.5,20.6*,22.0*,56.8*,21.8*,48.0,25.9*

# High-throughput results as filed in PubChem.
